# Measurements published in ChEMBL document CHEMBL4041535, “Rational design, synthesis and in vitro evaluation of novel exo-methylene butyrolactone salicyloylamide as NF-κB inhibitor” (Bioorg Med Chem Lett, 2017).
# Calls of active or inactive are those of the source. The rule behind the calls is not given here.
# What was measured:
# [1] = target: Transcription factor p65 (Mus musculus) (UniProt Q04207); assay: Inhibition of LPS-induced NFkappaB p65-mediated IL-1beta secretion in mouse RAW264.7 cells at 0.1 to 1 ug/ml preincubated for 30 mins followed by LPS addition measured after 24 hrs by ELISA; type: cell-based
# Chain of Transcription factor p65 (Mus musculus) (Q04207 whole entry): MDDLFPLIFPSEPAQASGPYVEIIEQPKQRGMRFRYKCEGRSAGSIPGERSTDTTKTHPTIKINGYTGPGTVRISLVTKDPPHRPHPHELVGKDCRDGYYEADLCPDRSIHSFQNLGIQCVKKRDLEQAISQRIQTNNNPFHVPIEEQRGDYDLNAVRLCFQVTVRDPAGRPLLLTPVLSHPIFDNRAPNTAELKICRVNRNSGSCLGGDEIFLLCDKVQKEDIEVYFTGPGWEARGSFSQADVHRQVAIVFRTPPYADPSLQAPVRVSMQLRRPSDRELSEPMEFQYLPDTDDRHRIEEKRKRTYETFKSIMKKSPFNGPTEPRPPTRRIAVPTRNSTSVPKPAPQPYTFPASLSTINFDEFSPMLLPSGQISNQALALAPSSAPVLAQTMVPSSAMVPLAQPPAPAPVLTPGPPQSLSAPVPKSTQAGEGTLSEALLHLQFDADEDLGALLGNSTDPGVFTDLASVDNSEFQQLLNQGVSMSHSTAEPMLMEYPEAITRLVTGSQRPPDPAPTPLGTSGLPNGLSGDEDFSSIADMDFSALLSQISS
# Procedure, shortened: (§1)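 RAW264.7 cells given compound 30 min before LPS, then incubated 24 h. IL-6, IL-1β, TNF-α in medium quantified by ELISA. Mean ± SD of 3 determinations.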
# [2] = target: Transcription factor p65 (Homo sapiens) (UniProt Q04206); assay: Inhibition of NFkappaB p65 in human ES2 cells assessed as reduction in MMP2 mRNA expression at 0.1 to 1 ug/ml after 24 hrs by qPCR method; type: cell-based
# Chain of Transcription factor p65 (Homo sapiens) (Q04206 whole entry): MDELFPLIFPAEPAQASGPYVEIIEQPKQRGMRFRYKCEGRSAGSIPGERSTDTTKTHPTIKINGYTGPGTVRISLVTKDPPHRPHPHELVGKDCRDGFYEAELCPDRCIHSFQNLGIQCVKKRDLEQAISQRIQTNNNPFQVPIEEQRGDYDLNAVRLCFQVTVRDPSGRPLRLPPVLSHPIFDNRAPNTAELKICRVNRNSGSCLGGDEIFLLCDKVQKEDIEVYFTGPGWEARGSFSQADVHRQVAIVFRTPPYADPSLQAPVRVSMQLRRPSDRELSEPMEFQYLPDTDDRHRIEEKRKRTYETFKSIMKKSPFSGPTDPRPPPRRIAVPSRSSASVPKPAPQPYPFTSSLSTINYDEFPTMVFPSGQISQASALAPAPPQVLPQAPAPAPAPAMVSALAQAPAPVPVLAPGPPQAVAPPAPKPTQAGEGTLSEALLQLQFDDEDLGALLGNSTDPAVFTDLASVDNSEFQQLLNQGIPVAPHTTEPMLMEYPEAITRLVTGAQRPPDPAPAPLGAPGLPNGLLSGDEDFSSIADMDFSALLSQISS
# Procedure, shortened: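 ES-2 cells incubated with compound 24 h; MMP-2 mRNA detected by semi-quantitative PCR.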
# [3] = target: Transcription factor p65 (Homo sapiens) (UniProt Q04206); assay: Inhibition of constitutively activated NFkappaB p65 in human ES2 cells at 3 to 10 ug/ml after 2 hrs by kappaB DNA binding based colorimetric method; type: cell-based
# Procedure, shortened: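 ES-2 cells exposed to compound 2 h. Nuclear extract prepared. p65 binding to κB DNA-coated dish detected with labeled p65 antibody.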
# [4] = target: Transcription factor p65 (Mus musculus) (UniProt Q04207); assay: Inhibition of kappaB DNA binding to NFkappaB p65 in LPS-stimulated mouse RAW264.7 nuclear extract at 3 to 10 ug/ml after 15 mins by colorimetric method
# Procedure, shortened: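 RAW264.7 cells stimulated with LPS 2 h to accumulate nuclear NF-κB. Nuclear extract prepared; compound added directly to extract. p65-κB DNA binding read with TransAM NF-κB p65 kit. Mean ± SD of 3 independent experiments.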
# [5] = target: Transcription factor p65 (Mus musculus) (UniProt Q04207); assay: Inhibition of LPS-induced NFkappaB p65 activation in mouse RAW264.7 cells at 0.3 to 1 ug/ml preincubated for 30 mins followed by LPS addition measured after 2 hrs by kappaB DNA binding based colorimetric method; type: cell-based
# Procedure, shortened: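 RAW264.7 cells given compound 30 min before LPS, stimulated 2 h. Nuclear extract prepared. p65 binding measured on κB DNA-coated dish with labeled p65 antibody (TransAM kit). Mean ± SD of 3 independent experiments.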
# [6] = target: Transcription factor p65 (Homo sapiens) (UniProt Q04206); assay: Inhibition of NFkappaB p65 in human ES2 cells assessed as reduction in MMP2 secretion at 3 to 10 ug/ml after 24 hrs by ELISA; type: cell-based
# Procedure, shortened: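 ES-2 cells incubated with compound 24 h; secreted MMP-2 in medium by ELISA. Mean ± SD of 3 determinations.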
# [7] = tested on: RAW264.7; assay: Cytotoxicity against mouse RAW264.7 cells assessed as reduction in cell viability up to 1 ug/ml after 24 hrs by MTT assay; type: cell-based; settings: raw264.7, 24 h
# Procedure, shortened: (§2)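 Cells treated with compound 24 h; viability by MTT. Mean ± SD of 3 determinations.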
# [8] = target: Transcription factor p65 (Mus musculus) (UniProt Q04207); assay: Inhibition of LPS-induced NFkappaB p65-mediated iNOS mRNA expression in mouse RAW264.7 cells at 0.1 to 1 ug/ml preincubated for 30 mins followed by LPS addition measured after 24 hrs by qPCR method; type: cell-based
# Procedure, shortened: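 RAW264.7 cells incubated with compound plus LPS 24 h; iNOS mRNA detected by semi-quantitative PCR.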
# [9] = target: Transcription factor p65 (Homo sapiens) (UniProt Q04206); assay: Inhibition of kappaB DNA binding to NFkappaB p65 in human ES2 nuclear extract at 3 to 10 ug/ml after 15 mins by colorimetric method
# Procedure, shortened: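 Compound added directly to ES-2 nuclear extract. p65 binding to κB DNA-coated dish detected with labeled p65 antibody. Mean ± SD of 3 independent experiments.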
# [10] = Cytotoxicity against human ES2 cells assessed as reduction in cell viability up to 30 ug/ml after 24 hrs by MTT assay; type: cell-based; settings: es2, 24 h; procedure, shortened: as §2
# [11] = tested on: ES2; assay: Antimigratory activity against human ES2 cells at 1 to 10 ug/ml after 24 hrs by radius 96-well migration assay; type: functional, cell-based
# Procedure, shortened: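 ES-2 cells treated 24 h; migration read by Radius 96-well cell migration assay. Mean ± SD of 3 determinations.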
# [12] = target: Transcription factor p65 (Mus musculus) (UniProt Q04207); assay: Inhibition of LPS-induced NFkappaB p65-mediated iNOS induction in mouse RAW264.7 cells assessed as reduction in NO production at 1 ug/ml using 12 hrs PBS incubated compound preincubated for 30 mins with cells followed by LPS addition measured after 24 hrs by Griess assay; type: cell-based
# Procedure, shortened: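 Compound pre-incubated in PBS at 100 µg/ml, then added to RAW264.7 cells to give 1 µg/ml. LPS 10 ng/ml added 30 min later, 24 h. NO by Griess assay. Mean ± SD of 3 determinations.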
# [13] = target: Transcription factor p65 (Mus musculus) (UniProt Q04207); assay: Inhibition of LPS-induced NFkappaB p65-mediated iNOS induction in mouse RAW264.7 cells assessed as reduction in NO production preincubated for 30 mins followed by LPS addition measured after 24 hrs by Griess assay; type: cell-based
# Procedure, shortened: (§3)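 RAW264.7 cells given compound 30 min before LPS, then incubated 24 h. Nitrite in medium measured by Griess assay. Mean ± SD of 3 determinations.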
# [14] = Chemical stability in PBS at 100 ug/ml up to 12 hrs at 37 degC by HPLC analysis; type: physicochemical; settings: buffer
# Procedure, shortened: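 Compound dissolved in PBS at 100 µg/ml, held at 37 °C for 0, 30 min, 1, 2, 6, 12 h. Extracted into ethyl acetate, dried, then quantified by HPLC. Column: ODS at 40 °C. Mobile phase: acetonitrile/0.1% ammonium acetate (22:78), 0.3 mL/min. UV detection at 254 nm. Mean ± SD of 3 determinations.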
# [15] = tested on: ES2; assay: Anti-invasive activity against human ES2 cells at 0.1 to 0.3 ug/ml after 24 hrs by Diff-Quick staining based matrigel chamber assay; type: functional, cell-based
# Procedure, shortened: (§4)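 ES-2 ovarian clear cell carcinoma cells exposed to compound 24 h; invasion through Matrigel chamber. Mean ± SD of 4 fields.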
# [16] = target: Transcription factor p65 (Mus musculus) (UniProt Q04207); assay: Inhibition of LPS-induced NFkappaB p65-mediated TNF-alpha secretion in mouse RAW264.7 cells at 0.1 to 1 ug/ml preincubated for 30 mins followed by LPS addition measured after 24 hrs by ELISA; type: cell-based; procedure, shortened: as §1
# [17] = target: Transcription factor p65 (Mus musculus) (UniProt Q04207); assay: Inhibition of LPS-induced NFkappaB p65-mediated IL-6 secretion in mouse RAW264.7 cells at 0.1 to 1 ug/ml preincubated for 30 mins followed by LPS addition measured after 24 hrs by ELISA; type: cell-based; procedure, shortened: as §1
# [18] = target: Transcription factor p65 (Mus musculus) (UniProt Q04207); assay: Inhibition of LPS-induced NFkappaB p65-mediated iNOS induction in mouse RAW264.7 cells assessed as reduction in NO production at 0.3 to 10 ug/ml preincubated for 30 mins followed by LPS addition measured after 24 hrs by Griess assay; type: cell-based; procedure, shortened: as §3
# [19] = tested on: ES2; assay: Anti-invasive activity against human ES2 cells at 1 to 10 ug/ml after 24 hrs by Diff-Quick staining based matrigel chamber assay; type: functional, cell-based; procedure, shortened: as §4
inhibition [1],inhibition [2],inhibition [3],inhibition [4],inhibition [5],inhibition [6],inhibition [8],inhibition [9],inhibition [12],inhibition [13],Stability [14],inhibition [16],inhibition [17],inhibition [18],Compound,Activity [7],Activity [10],inhibition [11],inhibition [15],inhibition [19]
Active,Active,Active,Active,Active,Active,Active,Active,Active,Dose-dependent effect,Stable,Active,Active,–,C=C1C(=O)OC[C@H]1NC(=O)c1ccccc1O,Non-Toxic,Non-Toxic,Active,Active,–
–,–,Active,Active,Active,–,–,–,–,–,Unstable,–,–,Active,O=C(NC1=CC(=O)[C@H]2O[C@H]2[C@H]1O)c1ccccc1O [DEHYDROXYMETHYLEPOXYQUINOMICIN],–,–,–,–,Active
